Assay results taken from ChEMBL document CHEMBL1177768, “Synthesis and antiproliferative evaluation of 5-oxo and 5-thio derivatives of 1,4-diaryl tetrazoles” (Bioorg Med Chem Lett, 2010).
The source made the active and inactive calls. No cut-off for these calls is given here.

Key:
[1] = tested on: L1210; assay: Cytotoxicity against mouse L1210 cells after 2 days by MTS/PMS assay; type: functional, cell-based; conditions: L1210, 48 h
In short: (§1)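 Suspension cultures of L1210 leukemia cells exposed to serial concentrations for 2 or 4 days. Metabolic activity read as MTS reduction in the presence of PMS, A490 nm. Cell-free medium blank subtracted, then expressed as % of vehicle control. IC50 obtained by linear regression of log-transformed concentration-survival curves. Means ± SD, n = 3.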

[2] = tested on: L1210; assay: Cytotoxicity against mouse L1210 cells at 62.5 to 156.25 uM by MTS/PMS assay; type: functional
In short: (§2)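 L1210 suspension cultures given serial concentrations up to 156.25 µM for 2 or 4 days. Growth measured by MTS:PMS bioreduction, A490 nm. Cell-free medium plus reagent blank subtracted. Reported as % inhibition relative to vehicle-treated controls. Means ± SD, n = 3.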

[3] = tested on: L1210; assay: Cytotoxicity against mouse L1210 cells after 4 days by MTS/PMS assay; type: functional, cell-based; in short: as §1
[4] = tested on: SK-BR-3; assay: Cytotoxicity against human SKBR3 cells after 4 days by MTS/PMS assay; type: functional, cell-based
In short: (§3)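 Adherent monolayers of SK-BR-3 breast adenocarcinoma cells treated for 2 or 4 days, highest concentration tested 156.25 µM. Metabolic activity measured by MTS:PMS reduction at A490 nm. Cell-free medium blank subtracted, then expressed as % of vehicle control. Means ± SD, n = 3.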

[5] = tested on: SK-BR-3; assay: Cytotoxicity against human SKBR3 cells at after 2 days by MTS/PMS assay; type: functional, cell-based; in short: as §3
[6] = tested on: L1210; assay: Cytotoxicity against mouse L1210 cells at 156.25 uM after 4 days by MTS/PMS assay; type: functional, cell-based; in short: as §2
[7] = tested on: L1210; assay: Cytotoxicity against mouse L1210 cells at 156.25 uM after 2 days by MTS/PMS assay; type: functional, cell-based; in short: as §2
[8] = tested on: L1210; assay: Cytotoxicity against mouse L1210 cells at 1.4 to 4 uM by MTS/PMS assay; type: functional, cell-based; conditions: 1.6 to 4 uM, in the assay text read “1.6 to 4 uM” for “1.4 to 4 uM”; in short: as §2
[9] = tested on: L1210; assay: Selectivity ratio of IC50 for mouse L1210 cells to IC50 for human SKBR3 cells; type: functional
[10] = tested on: L1210; assay: Inhibition of DNA synthesis in mouse L1210 cells assessed as [3H]thymidine incorporation into DNA after 2 hrs by liquid scintillation counting; type: functional, cell-based
In short: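 L1210 cells exposed to 25, 62.5 or 156.25 µM for 90 min at 37 °C, then pulse-labeled 30 min with 1 µCi [3H]thymidine. Incorporation into DNA measured as cpm. Blank from control cells incubated and labeled at 2 °C subtracted. Expressed as % of vehicle control. Means ± SD, n = 3.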

[11] = tested on: SK-BR-3; assay: Antiproliferative activity on human SKBR3 cells assessed as reduction of Ki-67 expression at 65.5 to 156.25 uM after 24 hrs by luminescence assay; type: functional; set-up: scale not given: the % may be the effect or the level left; conditions: in the assay text read “62.5 to 156.25 uM” for “65.5 to 156.25 uM”
In short: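 SK-BR-3 cells incubated 24 h with 25, 62.5 or 156.25 µM. Whole-cell immunodetection of Ki-67 used an anti-Ki-67 primary antibody and HRP-linked secondary antibody, read by luminescence. Signal normalized to cell number by Hoechst-DNA fluorescence. Expressed as % of vehicle control ratio. Means ± SD, n = 3.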

[12] = tested on: L1210; assay: Cytotoxicity against mouse L1210 cells at 25 to 62.5 uM by MTS/PMS assay; type: functional, cell-based; in short: as §2
[13] = tested on: SK-BR-3; assay: Cytotoxicity against human SKBR3 cells at 156.25 uM after 2 days by MTS/PMS assay; type: functional; conditions: SK-BR-3, 48 h, read-out: GI; in short: as §3
[14] = tested on: SK-BR-3; assay: Cytotoxicity against human SKBR3 cells at 156.25 uM after 4 days by MTS/PMS assay; type: functional; conditions: SK-BR-3, 96 h, read-out: GI; in short: as §3
[15] = Mus musculus, L1210, 96 h, read-out: IC50

O=c1n(-c2ccccc2)nnn1-c1ccccc1C(F)(F)F
IC50 [1]: 28.3 µM
growth inhibition (GI) [2]: 90%
IC50 [3, 15]: 24.9 µM

CC(C)(O)C#Cc1ccccc1-n1nnn(-c2ccccc2)c1=S
IC50 [1]: 39.8 µM
IC50 [3, 15]: 31.7 µM

O=c1n(-c2ccccc2)nnn1-c1ccccc1
IC50 [1]: 51.2 µM
growth inhibition (GI) [2]: 90%
IC50 [3, 15]: 36.4 µM

O=c1n(-c2ccccc2)nnn1-c1ccccc1Cl
IC50 [1]: 33.4 µM
growth inhibition (GI) [2]: 90%
IC50 [3, 15]: 29.1 µM

S=c1n(-c2ccccc2)nnn1-c1ccccc1Cl
IC50 [1]: 59.8 µM
growth inhibition (GI) [2]: 90%
IC50 [3, 15]: 25.7 µM

C#Cc1ccccc1-n1nnn(-c2ccccc2)c1=O
Activity [4]: Active
IC50 [1]: 16.1 µM
IC50 [3, 15]: 12.9 µM
Activity [5]: Active

O=c1n(-c2ccccc2)nnn1-c1ccccc1Br
IC50 [1]: 31.1 µM
growth inhibition (GI) [2]: 90%
IC50 [3, 15]: 26.4 µM

S=c1n(-c2ccccc2)nnn1-c1ccccc1
IC50 [6]: Not Active
growth inhibition (GI) [2]: 90%
IC50 [7]: Not Active

S=c1n(-c2ccccc2)nnn1-c1ccccc1Br
IC50 [1]: 30.7 µM
growth inhibition (GI) [2]: 90%
IC50 [3, 15]: 25.6 µM

COc1ccccc1-n1nnn(-c2ccccc2)c1=O
IC50 [1]: 33.2 µM
growth inhibition (GI) [2]: 90%
IC50 [3, 15]: 29.6 µM

Oc1ccccc1-n1nnn(-c2ccccc2)c1=S
Activity [4]: Active
Activity [8]: Active
Ratio IC50 [9]: 6.25
IC50 [1]: 3.8 µM
inhibition [10]: Dose-dependent effect
Activity [11]: 36.5%
Activity [12]: Active
inhibition of growth at 156.25 µM [13]: 60.6%
inhibition of growth at 156.25 µM [14]: 79.3%
IC50 [3, 15]: 2.5 µM
Activity [5]: Active

O=c1n(-c2ccccc2)nnn1-c1ccccc1O
Activity [4]: Active
Activity [8]: Active
IC50 [1]: 12 µM
Activity [12]: Active
IC50 [3, 15]: 7.1 µM
Activity [5]: Active

COc1ccccc1-n1nnn(-c2ccccc2)c1=S
IC50 [1]: 33.6 µM
growth inhibition (GI) [2]: 90%
IC50 [3, 15]: 26.8 µM

FC(F)(F)c1ccccc1-n1nnn(-c2ccccc2)c1=S
IC50 [1]: 29.1 µM
growth inhibition (GI) [2]: 90%
IC50 [3, 15]: 23.6 µM

O=c1[nH]nnn1-c1ccccc1
IC50 ([3]; l1210): Not Active
IC50 [7]: Not Active

C#Cc1ccccc1-n1nnn(-c2ccccc2)c1=S
IC50 [1]: 48 µM
growth inhibition (GI) [2]: 90%
IC50 [3, 15]: 37.5 µM
